Source: ChEMBL document CHEMBL1687757, “Many chromosomal genes modulate MarA-mediated multidrug resistance in Escherichia coli” (2010)
Converted amounts (≈) assume the structure as drawn.

What was measured:
Format in all cases: functional
[1] = system: Escherichia coli; experiment: Antibacterial activity against wild-type Escherichia coli BW25113 after 20 hrs by Etest method; settings: BW25113, 20 h
Procedure, shortened: (§1)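 MICs by Etest strips on Mueller-Hinton plates, following the manufacturer's specifications. Cells came from overnight liquid cultures in LB at 37°C with agitation. Plates were read after 20 h at 37°C. Antibiotics tested were cefoxitin, norfloxacin, chloramphenicol and minocycline.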

[2] = system: Escherichia coli; experiment: Antibacterial activity against MarA-deficient Escherichia coli CR2000 after 20 hrs by Etest method; settings: CR2000, 20 h
Procedure, shortened: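 Overnight LB-grown cultures (37°C, agitation) of the ΔmarRA strain (BW25113 background) tested on Mueller-Hinton plates with Etest strips per manufacturer's instructions. MIC read after 20 h at 37°C.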

[3] = system: Escherichia coli; experiment: Antibacterial activity against MarA-overexpressing Escherichia coli CR1000 after 20 hrs by Etest method; settings: CR1000, 20 h; procedure, shortened: as §1
[4] = system: Escherichia coli; experiment: Ratio of MIC for marA-overproducing Escherichia coli CR1000 to MIC for MarA-deficient Escherichia coli CR2000
Procedure, shortened: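 MICs measured by Etest on Mueller-Hinton plates, read after 20 h at 37°C, for the ΔmarR strain (constitutive chromosomal marA overexpression) and the ΔmarRA strain (BW25113 background), both grown overnight in LB at 37°C. MarA-mediated MDR expressed as the ΔmarR/ΔmarRA MIC ratio.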

[5] = system: Escherichia coli; experiment: Antibacterial activity against marA-overproducing Escherichia coli CR1000 harboring inactivated cspGp gene assessed as MarA-mediated multidrug resistance level by measuring fold change in MIC relative to MarA-deficient Escherichia coli CR2000
Procedure, shortened: (§2)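 Each inactivated gene was transferred into both the ΔmarR (CR1000) and the ΔmarRA (CR2000) BW25113 backgrounds. Each derivative was grown overnight in LB and tested by Etest on Mueller-Hinton plates, read after 20 h at 37°C, against cefoxitin, norfloxacin, chloramphenicol and minocycline. The MarA-mediated level compares the MIC in the ΔmarR derivative with the MIC in the matching ΔmarRA derivative.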

[6] = system: Escherichia coli; experiment: Antibacterial activity against marA-overproducing Escherichia coli CR1000 harboring inactivated ompR gene assessed as MarA-mediated multidrug resistance level by measuring fold change in MIC relative to MarA-deficient Escherichia coli CR2000; procedure, shortened: as §2
[7] = system: Escherichia coli; experiment: Antibacterial activity against marA-overproducing Escherichia coli CR1000 harboring inactivated appA gene assessed as MarA-mediated multidrug resistance level by measuring fold change in MIC relative to MarA-deficient Escherichia coli CR2000; procedure, shortened: as §2
[8] = system: Escherichia coli; experiment: Antibacterial activity against marA-overproducing Escherichia coli CR1000 harboring inactivated degP gene assessed as MarA-mediated multidrug resistance level by measuring fold change in MIC relative to MarA-deficient Escherichia coli CR2000; procedure, shortened: as §2
[9] = system: Escherichia coli; experiment: Antibacterial activity against marA-overproducing Escherichia coli CR1000 harboring inactivated maoC gene assessed as MarA-mediated multidrug resistance level by measuring fold change in MIC relative to MarA-deficient Escherichia coli CR2000; procedure, shortened: as §2
[10] = system: Escherichia coli; experiment: Antibacterial activity against marA-overproducing Escherichia coli CR1000 harboring inactivated metL gene assessed as MarA-mediated multidrug resistance level by measuring fold change in MIC relative to MarA-deficient Escherichia coli CR2000; procedure, shortened: as §2
[11] = system: Escherichia coli; experiment: Antibacterial activity against marA-overproducing Escherichia coli CR1000 harboring inactivated recD gene assessed as MarA-mediated multidrug resistance level by measuring fold change in MIC relative to MarA-deficient Escherichia coli CR2000; procedure, shortened: as §2
[12] = system: Escherichia coli; experiment: Antibacterial activity against marA-overproducing Escherichia coli CR1000 harboring inactivated treC gene assessed as MarA-mediated multidrug resistance level by measuring fold change in MIC relative to MarA-deficient Escherichia coli CR2000; procedure, shortened: as §2
[13] = system: Escherichia coli; experiment: Antibacterial activity against marA-overproducing Escherichia coli CR1000 harboring inactivated ynfE gene assessed as MarA-mediated multidrug resistance level by measuring fold change in MIC relative to MarA-deficient Escherichia coli CR2000; procedure, shortened: as §2
[14] = system: Escherichia coli; experiment: Antibacterial activity against marA-overproducing Escherichia coli CR1000 harboring inactivated mhpT gene assessed as MarA-mediated multidrug resistance level by measuring fold change in MIC relative to MarA-deficient Escherichia coli CR2000; procedure, shortened: as §2
[15] = system: Escherichia coli; experiment: Antibacterial activity against marA-overproducing Escherichia coli CR1000 harboring inactivated nikD gene assessed as MarA-mediated multidrug resistance level by measuring fold change in MIC relative to MarA-deficient Escherichia coli CR2000; procedure, shortened: as §2
[16] = system: Escherichia coli; experiment: Antibacterial activity against marA-overproducing Escherichia coli CR1000 harboring inactivated alx gene assessed as MarA-mediated multidrug resistance level by measuring fold change in MIC relative to MarA-deficient Escherichia coli CR2000; procedure, shortened: as §2
[17] = system: Escherichia coli; experiment: Antibacterial activity against marA-overproducing Escherichia coli CR1000 harboring inactivated metV gene assessed as MarA-mediated multidrug resistance level by measuring fold change in MIC relative to MarA-deficient Escherichia coli CR2000; procedure, shortened: as §2
[18] = system: Escherichia coli; experiment: Antibacterial activity against marA-overproducing Escherichia coli CR1000 harboring inactivated yfdG gene assessed as MarA-mediated multidrug resistance level by measuring fold change in MIC relative to MarA-deficient Escherichia coli CR2000; procedure, shortened: as §2
[19] = system: Escherichia coli; experiment: Antibacterial activity against marA-overproducing Escherichia coli CR1000 harboring inactivated yibLp gene assessed as MarA-mediated multidrug resistance level by measuring fold change in MIC relative to MarA-deficient Escherichia coli CR2000; procedure, shortened: as §2
[20] = system: Escherichia coli; experiment: Antibacterial activity against marA-overproducing Escherichia coli CR1000 harboring inactivated yniDp gene assessed as MarA-mediated multidrug resistance level by measuring fold change in MIC relative to MarA-deficient Escherichia coli CR2000; procedure, shortened: as §2
[21] = system: Escherichia coli; experiment: Antibacterial activity against marA-overproducing Escherichia coli CR1000 harboring inactivated hns gene assessed as MarA-mediated multidrug resistance level by measuring fold decrease in MIC relative to MarA-deficient Escherichia coli CR2000; parameters: scale not given: the % may be the effect or the level left; procedure, shortened: as §2
[22] = system: Escherichia coli; experiment: Antibacterial activity against marA-overproducing Escherichia coli CR1000 harboring inactivated cyaA gene assessed as MarA-mediated multidrug resistance level by measuring fold decrease in MIC relative to MarA-deficient Escherichia coli CR2000; parameters: scale not given: the % may be the effect or the level left; procedure, shortened: as §2
[23] = system: Escherichia coli; experiment: Antibacterial activity against marA-overproducing Escherichia coli CR1000 harboring inactivated pcnB gene assessed as MarA-mediated multidrug resistance level by measuring fold decrease in MIC relative to MarA-deficient Escherichia coli CR2000; parameters: scale not given: the % may be the effect or the level left; procedure, shortened: as §2
[24] = system: Escherichia coli; experiment: Antibacterial activity against marA-overproducing Escherichia coli CR1000 harboring inactivated acrA gene assessed as MarA-mediated multidrug resistance level by measuring fold decrease in MIC relative to MarA-deficient Escherichia coli CR2000; parameters: scale not given: the % may be the effect or the level left; procedure, shortened: as §2
[25] = system: Escherichia coli; experiment: Antibacterial activity against marA-overproducing Escherichia coli CR1000 harboring inactivated acrB gene assessed as MarA-mediated multidrug resistance level by measuring fold decrease in MIC relative to MarA-deficient Escherichia coli CR2000; parameters: scale not given: the % may be the effect or the level left; procedure, shortened: as §2
[26] = system: Escherichia coli; experiment: Antibacterial activity against marA-overproducing Escherichia coli CR1000 harboring inactivated tolC gene assessed as MarA-mediated multidrug resistance level by measuring fold decrease in MIC relative to MarA-deficient Escherichia coli CR2000; parameters: scale not given: the % may be the effect or the level left; procedure, shortened: as §2
[27] = system: Escherichia coli; experiment: Antibacterial activity against marA-overproducing Escherichia coli CR1000 harboring inactivated damX gene assessed as MarA-mediated multidrug resistance level by measuring fold decrease in MIC relative to MarA-deficient Escherichia coli CR2000; parameters: scale not given: the % may be the effect or the level left; procedure, shortened: as §2
[28] = system: Escherichia coli; experiment: Antibacterial activity against marA-overproducing Escherichia coli CR1000 harboring inactivated crp gene assessed as MarA-mediated multidrug resistance level by measuring fold change in MIC relative to MarA-deficient Escherichia coli CR2000; procedure, shortened: as §2

Compound | MIC [1] [µg/mL] | MIC [2] [µg/mL] | MIC [3] [µg/mL] | Ratio [4] | Activity [5] [%] | Activity [6] [%] | Activity [7] [%] | Activity [8] [%] | Activity [9] [%] | Activity [10] [%] | Activity [11] [%] | Activity [12] [%] | Activity [13] [%] | Activity [14] [%] | Activity [15] [%] | Activity [17] [%] | Activity [18] [%] | Activity [19] [%] | Activity [20] [%] | Activity [21] [%] | other results
O=C(N[C@H](CO)[C@H](O)c1ccc([N+](=O)[O-])cc1)C(Cl)Cl [CHLORAMPHENICOL] | 10.7 (≈ 33.1 µM) | 8.1 (≈ 25.1 µM) | 23.9 (≈ 74 µM) | 3 | 93 | 93 | 93 | 50 | 75 | 100 | 50 | 85 | 93 | 100 | 50 | 75 | 93 | 50 | 125 | 20 | Activity [16]: 100%; Activity [22]: 46%; Activity [23]: 33%; Activity [24]: 8%; Activity [25]: 8%; Activity [26]: 0%; Activity [27]: 50%; Activity [28]: 29%
CN(C)c1ccc(O)c2c1C[C@H]1C[C@H]3[C@H](N(C)C)C(O)=C(C(N)=O)C(=O)[C@@]3(O)C(O)=C1C2=O [MINOCYCLINE] | 3.3 (≈ 7.21 µM) | 2.4 (≈ 5.25 µM) | 4.9 (≈ 10.7 µM) | 2 | 75 | 100 | 100 | 100 | 40 | 100 | 65 | 100 | 100 | 100 | 125 | 65 | 65 | 100 | 50 | 35 | Activity [16]: 65%; Activity [22]: 32%; Activity [23]: 30%; Activity [24]: 40%; Activity [25]: 40%; Activity [26]: 40%; Activity [27]: 30%; Activity [28]: 38%
CCn1cc(C(=O)O)c(=O)c2cc(F)c(N3CCNCC3)cc21 [NORFLOXACIN] | 0.09 (≈ 0.282 µM) | 0.07 (≈ 0.219 µM) | 0.21 (≈ 0.658 µM) | 3.1 | 91 | 77 | 84 | 91 | 61 | 91 | 77 | 46 | 68 | 91 | 68 | 91 | 91 | 68 | 77 | 23 | Activity [16]: 68%; Activity [22]: 41%; Activity [23]: 23%; Activity [24]: 0%; Activity [25]: 9%; Activity [26]: 0%; Activity [27]: 46%; Activity [28]: 33%
CO[C@@]1(NC(=O)Cc2cccs2)C(=O)N2C(C(=O)O)=C(COC(N)=O)CS[C@@H]21 [CEFOXITIN] | 4 (≈ 9.36 µM) | 3.2 (≈ 7.49 µM) | 10.6 (≈ 24.8 µM) | 3.3 | 54 | 67 | 68 | 94 | 100 | 120 | 80 | 94 | 94 | 68 | 68 | 74 | 68 | 68 | 94 | 19 | Activity [22]: 43%; Activity [23]: 10%; Activity [24]: 16%; Activity [25]: 6%; Activity [26]: 0%; Activity [27]: 40%; Activity [28]: 21%
